Measured values from different studies.
Protocols differ between the studies behind these lines. pIC50: −log10 of the molar value.
Action: inhibitor
BCHE: Cholinesterase (BCHE, Equus caballus, UniProt P81908)

| SMILES | target | test | test system | pIC50 |
| --- | --- | --- | --- | --- |
| CN(C)C(=O)Oc1ccc(/C=C/C(=O)NC2CCN(Cc3ccccc3)CC2)cc1 | BCHE | enzyme activity, Ellman | – | 4.94 |
| O=C(O)C(/C=C/c1c(Cl)cccc1Cl)=N\Nc1nc(-c2ccc(F)cc2)cs1 | BCHE | enzyme activity | – | 5.39 |
| COc1ccc(OC)c(/C=C/C(=O)N2CCCC(NC(=O)OC(C)(C)C)C2)c1 (stereo not shown) | BCHE | enzyme activity, Ellman | – | < 4.30 |
| CCN(C)C(=O)Oc1ccc(CCC(=O)N(CC)Cc2ccccc2)cc1OC | BCHE | enzyme activity, Ellman | – | 4.90 |
| CC(C)(C)OC(=O)NC1CCCN(C(=O)/C=C/c2cccc(F)c2)C1 (stereo not shown) | BCHE | enzyme activity, Ellman | – | 4.81 |
| CCN(CC)C(=O)Oc1ccc(/C=C/C(=O)NC2CCN(Cc3ccccc3)CC2)cc1 | BCHE | enzyme activity, Ellman | – | 4.82 |
| O=C(N1CCC2(CC1)C[C@H](CN1CCCCS1(=O)=O)CCO2)C1(c2ccccc2)CCCC1 | DHX58 (Homo sapiens, UniProt Q96C10) | ATPase activity | – | < 4.30 |
| CC(C)(C)OC(=O)NC1CCCN(C(=O)/C=C/c2cccc([N+](=O)[O-])c2)C1 (stereo not shown) | BCHE | enzyme activity, Ellman | – | < 4.30 |
| O=C(O)C(/C=C/c1c(Cl)cccc1Cl)=N\Nc1nc(-c2ccc(Br)cc2)cs1 | BCHE | enzyme activity | – | 5.07 |
| CC(=O)c1c(C)c2cnc(Nc3ccc(C4CCN(CCS(C)(=O)=O)CC4)cn3)nc2n(C2CCCC2)c1=O | Cytochrome P450 2B6 (CYP2B6, Homo sapiens, UniProt P20813) | enzyme activity | human, liver microsomes | < 5.00 |
| COc1cc(/C=C/C(=O)NC2CCN(Cc3ccccc3)CC2)ccc1OC(=O)N1CCCC1 | BCHE | enzyme activity, Ellman | – | 5.47 |
| CC(C)(C)OC(=O)NC1CCCN(C(=O)/C=C/c2ccc(Br)cc2)C1 (stereo not shown) | BCHE | enzyme activity, Ellman | – | 4.42 |
| COc1cc(/C=C/C(=O)NC2CCN(Cc3ccccc3)CC2)ccc1OC(=O)N(C)C | BCHE | enzyme activity, Ellman | – | 5.02 |
| CN1CC[C@@]2(C)c3cc(OC(=O)Nc4ccccc4)ccc3N(C)[C@@H]12 | Aldehyde dehydrogenase, dimeric NADP-preferring (ALDH3A1, Homo sapiens, UniProt P30838) | enzyme activity, fluorescence | – | > 5.00 |
| O=C(O)C(/C=C/c1c(Cl)cccc1Cl)=N\Nc1nc(-c2ccc(Cl)cc2)cs1 | BCHE | enzyme activity | – | 5.13 |
| CC(C)(C)OC(=O)NC1CCCN(C(=O)C=Cc2ccccc2)C1 (stereo not shown) | BCHE | enzyme activity, Ellman | – | 4.36 |
